Data reported in article PMC5598146 (Toxicology Reports, 2015).
“Also recorded” adds a separate entry of the source.

Assays:
[1] = Pharmacokinetics and oral bioavailability in rats; assay type: in vivo, Sprague-Dawley rats; conditions: for half-life / bioavailability / clearance / Tmax: rat, plasma
[2] = tested on: human peripheral blood lymphocytes (HPBL); assay: In vitro chromosome aberration test; assay type: cell-based; conditions: 125-500 ug/mL, 3 h ±S9, 20 h -S9
In short: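 Human peripheral blood lymphocytes were exposed to the sodium salt of the test compound (0–500 µg/mL) per OECD 473, with solvent and positive controls (mitomycin C −S9, cyclophosphamide +S9). Exposures: 3 h and 20 h without S9, and 3 h with S9 from phenobarbital/5,6-benzoflavone-induced male Sprague-Dawley rat liver. Structural and numerical aberrations were scored at 125, 250 and 500 µg/mL for each condition.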

[3] = Dietary exposure estimate; conditions: 100 mg/kg bw/day vs 2400 μg/day
[4] = tested on: Swiss albino (CD-1) mice; assay: In vivo mouse micronucleus assay; conditions: 500-2000 mg/kg bw oral, male mice
[5] = Toxicokinetics in the 90-day dietary study; assay type: in vivo, Sprague-Dawley rats; conditions: for AUC(0-t): Sprague-Dawley [Crl:CD(SD)], rat, in vivo, po, AUC(0-24)
[6] = Relative oral bioavailability of sodium, phosphate and hemisulfate salts in rats; assay type: in vivo, Sprague-Dawley rats
In short: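 Male Sprague-Dawley rats, 4/group, received a single 30 mg/kg oral gavage dose in 1% methylcellulose of either parent acid or its sodium, phosphate or sulfate salt. Jugular-catheter blood was drawn at about 15 and 30 min and at 1, 2, 4, 8 and 24 h. Plasma parent was measured by LC/MS/MS with an internal standard. Relative AUClast and Cmax were corrected for molecular-weight differences.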

[7] = Excretion in urine and feces of rats; assay type: in vivo, Sprague-Dawley rats; conditions: 10 mg/kg oral
[8] = tested on: S. typhimurium strains TA98 and TA100; assay: Abbreviated Ames; assay type: cell-based; conditions: plate incorporation, up to 5000 μg/plate, ±S9
In short: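 Salmonella TA98 and TA100 plate-incorporation assay per OECD 471, run with and without rat liver S9. Test compound and its decarboxylated impurity were tested at concentrations up to and including 5000 µg/plate, with vehicle and positive controls. Revertant colony counts were compared with vehicle control, and bacterial toxicity was recorded.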

[9] = tested on: Sprague-Dawley rats; assay: 90-Day subchronic toxicity study; assay type: in vivo, rat; conditions: 90 days
In short: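 Male and female Crl:CD(SD) rats, 20/sex/group, fed 0 (basal diet), 30, 60 or 100 mg/kg/day in the diet for 90 days. […] End-points: functional observation battery, motor activity, body weight gain, food consumption, hematology, clinical chemistry, urinalysis, organ weights, necropsy, and histopathology of at least 53 tissues (control and high dose only).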

[10] = tested on: bred female Crl:CD(SD) rats; assay: Dose range-finding developmental toxicity study; assay type: in vivo, rat; conditions: 125, 250, 500, 1000 mg/kg/day oral gavage, gestation Days 6-20
[11] = male, Sprague-Dawley, rat, plasma, po, 30 mg/kg

Cc1nc2cccc(OCC(C)(C)C(=O)NC(C)C)c2c(N)c1C(=O)O [S9632, 4-amino-5-(3-(isopropylamino)-2,2-dimethyl-3-oxopropoxy)-2-methylquinoline-3-carboxylic acid] gave a half-life ([1]; both, Sprague-Dawley [Crl:CD(SD)], iv, 1 mg/kg, apparent plasma half-life (t1/2), range, iv, male and female) of 11.4 to 16.2 min, a half-life ([1]; both, Sprague-Dawley [Crl:CD(SD)], po, plasma elimination half-life (t1/2), range, oral administration) of 42.6 to 83.4 min and a half-life ([1]; both, Sprague-Dawley, iv, 1 mg/kg, t1/2, intravenous) of less than 16.2 min. It also gave a bioavailability ([1]; both, Sprague-Dawley, po) of 0.53 to 1.19%, a half-life ([1]; both, Sprague-Dawley, po, t1/2, oral administration) of less than 83.4 min and a bioavailability ([1]; female, Sprague-Dawley [Crl:CD(SD)], po, 100 mg/kg) of 0.83%. The clearance ([1]; female, Sprague-Dawley, iv, 1 mg/kg) was 42.5 mL/min/kg, the Tmax ([1]; female, Sprague-Dawley, iv, 1 mg/kg, iv 1.0 mg/kg, Day 1, F) was 1.8 min and the half-life ([1]; female, Sprague-Dawley, iv, 1 mg/kg, t1/2, iv 1.0 mg/kg, Day 1, F) was 16.2 min. It also gave a bioavailability ([1]; female, Sprague-Dawley, po, 10 mg/kg) of 1.19%, a bioavailability ([1]; female, Sprague-Dawley, po, 30 mg/kg) of 0.77% and an AUC0-last/dose ([1]; iv 1.0 mg/kg, Day 1, F) of 411.9 ng·h/mL/mg/kg. The AUC0-last/dose ([1]; iv 1.0 mg/kg, Day 1, M) was 330.6 ng·h/mL/mg/kg, the “Mean plasma clearance as % of hepatic blood flow” value ([1]; iv, females) was 77.3% and the “Mean plasma clearance as % of hepatic blood flow” value ([1]; iv, males) was 93.6%. The clearance ([1]; male, Sprague-Dawley, iv, 1 mg/kg) was 51.5 mL/min/kg, the Tmax ([1]; male, Sprague-Dawley, iv, 1 mg/kg, iv 1.0 mg/kg, Day 1, M) was 1.8 min and the half-life ([1]; male, Sprague-Dawley, iv, 1 mg/kg, t1/2, iv 1.0 mg/kg, Day 1, M) was 11.4 min. For the same compound, the bioavailability ([1]; male, Sprague-Dawley, po, 10 mg/kg) was 0.54%, the bioavailability ([1]; male, Sprague-Dawley, po, 30 mg/kg) was 0.92% and the bioavailability ([1]; male, Sprague-Dawley, po, 100 mg/kg) was 0.53%. For the same compound, the AUC0-last/dose ([1]; oral gavage 10 mg/kg, Day 1, F) was 4.92 ng·h/mL/mg/kg, the AUC0-last/dose ([1]; oral gavage 10 mg/kg, Day 1, M) was 1.79 ng·h/mL/mg/kg and the AUC0-last/dose ([1]; oral gavage 10 mg/kg, Day 7, F) was 5.89 ng·h/mL/mg/kg. For the same compound, the AUC0-last/dose ([1]; oral gavage 10 mg/kg, Day 7, M) was 4.81 ng·h/mL/mg/kg, the AUC0-last/dose ([1]; oral gavage 30 mg/kg, Day 1, F) was 3.17 ng·h/mL/mg/kg and the AUC0-last/dose ([1]; oral gavage 30 mg/kg, Day 1, M) was 3.03 ng·h/mL/mg/kg. It also gave an AUC0-last/dose ([1]; oral gavage 30 mg/kg, Day 7, F) of 3.56 ng·h/mL/mg/kg, an AUC0-last/dose ([1]; oral gavage 30 mg/kg, Day 7, M) of 2.87 ng·h/mL/mg/kg and an AUC0-last/dose ([1]; oral gavage 100 mg/kg, Day 1, F) of 3.41 ng·h/mL/mg/kg. The AUC0-last/dose ([1]; oral gavage 100 mg/kg, Day 1, M) was 1.76 ng·h/mL/mg/kg, the AUC0-last/dose ([1]; oral gavage 100 mg/kg, Day 7, F) was 2.79 ng·h/mL/mg/kg and the AUC0-last/dose ([1]; oral gavage 100 mg/kg, Day 7, M) was 1.85 ng·h/mL/mg/kg. For the same compound, the Accumulation in plasma ([1]; repeated oral dosing for 7 consecutive days) was “No significant accumulation”, the “Chromosome aberration (in vitro), result” value [2] was “Negative” and the “NOAEL (90-day) relative to estimated dietary exposure” value [3] was 2500 times. For the same compound, the “Micronucleus formation (in vivo), result” value [4] was “did not induce micronuclei; also recorded: Negative”, the AUC(0-t) ([5]; both, 30 mg/kg/day, food ad-mix 30 mg/kg/day, Day 90, Combined) was 341 ng·h/mL and the AUC(0-t) ([5]; both, 100 mg/kg/day, food ad-mix 100 mg/kg/day, Day 7, Combined) was 1040 ng·h/mL. For the same compound, the AUC(0-t) ([5]; both, 100 mg/kg/day, food ad-mix 100 mg/kg/day, Day 90, Combined) was 1200 ng·h/mL, the AUC(0-t) ([5]; female, 30 mg/kg/day, food ad-mix 30 mg/kg/day, Day 90, Female) was 389 ng·h/mL and the AUC(0-t) ([5]; female, 100 mg/kg/day, food ad-mix 100 mg/kg/day, Day 90, Female) was 1400 ng·h/mL. For the same compound, the AUC0-24/dose ([5]; food ad-mix 30 mg/kg/day, Day 7, Combined) was 5.92 ng·h/mL/mg/kg, the AUC0-24/dose ([5]; food ad-mix 30 mg/kg/day, Day 7, Female) was 3.5 ng·h/mL/mg/kg and the AUC0-24/dose ([5]; food ad-mix 30 mg/kg/day, Day 7, Male) was 8.34 ng·h/mL/mg/kg. The AUC0-24/dose ([5]; food ad-mix 30 mg/kg/day, Day 90, Combined) was 11.4 ng·h/mL/mg/kg, the AUC0-24/dose ([5]; food ad-mix 30 mg/kg/day, Day 90, Female) was 13.0 ng·h/mL/mg/kg and the AUC0-24/dose ([5]; food ad-mix 30 mg/kg/day, Day 90, Male) was 9.75 ng·h/mL/mg/kg. The AUC0-24/dose ([5]; food ad-mix 60 mg/kg/day, Day 7, Combined) was 6.61 ng·h/mL/mg/kg, the AUC0-24/dose ([5]; food ad-mix 60 mg/kg/day, Day 7, Female) was 9.43 ng·h/mL/mg/kg and the AUC0-24/dose ([5]; food ad-mix 60 mg/kg/day, Day 7, Male) was 3.79 ng·h/mL/mg/kg. The AUC0-24/dose ([5]; food ad-mix 60 mg/kg/day, Day 90, Combined) was 13.3 ng·h/mL/mg/kg, the AUC0-24/dose ([5]; food ad-mix 60 mg/kg/day, Day 90, Female) was 9.14 ng·h/mL/mg/kg and the AUC0-24/dose ([5]; food ad-mix 60 mg/kg/day, Day 90, Male) was 17.5 ng·h/mL/mg/kg. It also gave an AUC0-24/dose ([5]; food ad-mix 100 mg/kg/day, Day 7, Combined) of 10.4 ng·h/mL/mg/kg, an AUC0-24/dose ([5]; food ad-mix 100 mg/kg/day, Day 7, Female) of 11.7 ng·h/mL/mg/kg and an AUC0-24/dose ([5]; food ad-mix 100 mg/kg/day, Day 7, Male) of 9.15 ng·h/mL/mg/kg. It also gave an AUC0-24/dose ([5]; food ad-mix 100 mg/kg/day, Day 90, Combined) of 12.0 ng·h/mL/mg/kg, an AUC0-24/dose ([5]; food ad-mix 100 mg/kg/day, Day 90, Female) of 14.0 ng·h/mL/mg/kg and an AUC0-24/dose ([5]; food ad-mix 100 mg/kg/day, Day 90, Male) of 10.0 ng·h/mL/mg/kg. For the same compound, the AUC(0-t) ([5]; male, 30 mg/kg/day, food ad-mix 30 mg/kg/day, Day 90, Male) was 293 ng·h/mL, the AUC(0-t) ([5]; male, 100 mg/kg/day, food ad-mix 100 mg/kg/day, Day 90, Male) was 1000 ng·h/mL and the AUC(0-t) [6, 11] was 59.6 ± 26.1 ng·h/mL. For the same compound, the Cmax [6, 11] was 38.7 ± 24.5 ng/mL, the “%Cmax Relative to S9632” value ([6]; single oral 30 mg/kg, male rats, corrected for molecular weight) was 100.0% and the “Oxidative metabolites (M + 16) in fecal samples” value [7] was “not detectable”. For the same compound, the “Oxidative metabolites (M + 16) in urine” value [7] was “trace amounts”, the “Mutagenicity, result” value [8] was “not mutagenic” and the Findings ([9]; 30, 60, 100 mg/kg/day food ad-mix) was “No test-article related findings”. The NOEL ([9]; food ad-mix, male and female rats, highest dose tested) was 100 mg/kg/day and the Findings [10] was “No maternal toxicity or effects on intrauterine growth and survival up to 1000 mg/kg/day”.
